Active and inactive are the calls of the source. The rule behind the calls is not given here.
Experiments:
[1] = Inhibition of beta lactamase
Method in brief: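 AmpC β-lactamase (1 nM final) with CENTA substrate (100 μM final; Km 48 μM) in 50 mM potassium phosphate, pH 7.0. Cleavage was read as absorbance at 405 nm over 3 min, and activity was taken from initial rates. Each compound was run twice: without Triton X-100 after a 5 min enzyme preincubation before substrate, and with 0.01% Triton X-100 with no preincubation. Inhibition was then compared between the two conditions.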

Cruzipain [2] = biological target: T1, Cruzipain (Trypanosoma cruzi, UniProt P25779); experiment: Inhibition of Trypanosoma cruzi cruzain assessed as Z-Phe-Arg-aminomethylcoumarin cleavage
T1 sequence (P25779 whole entry): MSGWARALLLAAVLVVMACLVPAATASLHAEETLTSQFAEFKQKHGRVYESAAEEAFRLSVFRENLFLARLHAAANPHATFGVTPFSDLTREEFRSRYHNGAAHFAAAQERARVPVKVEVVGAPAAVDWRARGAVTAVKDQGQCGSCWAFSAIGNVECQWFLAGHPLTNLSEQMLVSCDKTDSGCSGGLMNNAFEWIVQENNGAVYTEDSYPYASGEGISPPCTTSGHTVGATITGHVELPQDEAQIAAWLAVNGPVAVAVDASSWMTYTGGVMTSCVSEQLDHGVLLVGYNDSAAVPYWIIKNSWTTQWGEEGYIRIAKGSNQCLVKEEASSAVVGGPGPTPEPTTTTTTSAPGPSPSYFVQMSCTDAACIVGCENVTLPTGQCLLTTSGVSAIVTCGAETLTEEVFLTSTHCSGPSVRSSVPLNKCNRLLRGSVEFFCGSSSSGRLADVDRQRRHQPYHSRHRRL

Cruzipain [3] = biological target: T1, Cruzipain; experiment: Inhibition of Trypanosoma cruzi cruzain assessed as Z-Phe-Arg-aminomethylcoumarin cleavage by competitive binding assay
Method in brief: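 Cruzain (0.4 nM) in 0.1 M sodium acetate pH 5.5, 5 mM DTT, 0.01% Triton X-100. Each compound tested at four or more concentrations against seven Z-FR-AMC levels (0.31-20 μM, 2-fold steps). Activity from initial rates over 5 min. Ki derived from Lineweaver-Burk and Dixon plots.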

Row | Structure (SMILES) | inhibition [1] | IC50 (Cruzipain [2]) [nM] | Ki (Cruzipain [3]) [nM]
1 | COc1ccc(Cl)cc1NC(=O)COC(=O)C(CC(C)C)N1C(=O)C2CC=CCC2C1=O (stereo unspecified) | inactive | 1000 | 
2 | CC(C)C(NC(=O)c1ccco1)C(=O)NCC(c1ccco1)N1CCCCC1 (stereo unspecified) | inactive | 7000 | 6000
3 | Clc1ccc2[nH]c3c(NCCCN4CCOCC4)ncnc3c2c1 |  |  | 2000
4 | Cc1cc(C(=O)NCC(=O)OC(C(=O)Nc2cc(C(F)(F)F)ccc2Cl)c2ccccc2)ccc1[N+](=O)[O-] (stereo unspecified) | inactive | 400 | 
5 | COCCn1c(C)cc(C(=O)COC(=O)CNC(=O)c2ccccc2)c1C | inactive | 18000 | 
6 | O=C(CNC(=O)c1ccc(Cl)cc1)OCC(=O)c1ccc2c(c1)OCCO2 | inactive | 500 | 
7 | Cc1cc(NC(=O)COC(=O)C(Cc2c[nH]c3ccccc23)NC(=O)c2ccc(F)cc2)no1 (stereo unspecified) | inactive | 3000 | 
8 | O=C(CNC(=O)c1ccc(Cl)cc1)OC(C(=O)Nc1ccc(Cl)cc1C(F)(F)F)c1ccccc1 (stereo unspecified) | inactive | 700 | 
9 | Cc1cc(NC(=O)COC(=O)C(Cc2ccccc2)NC(=O)c2ccco2)no1 (stereo unspecified) | inactive | 38000 | 
10 | Cc1ccccc1OCC(=O)NCC(=O)OCC(=O)c1ccc2ccccc2c1 | inactive | 700 | 
11 | O=C(CNC(=O)c1ccccc1)OC(C(=O)Nc1cc(C(F)(F)F)ccc1Cl)c1ccccc1 (stereo unspecified) | inactive | 300 | 65
12 | CC(NC(=O)c1ccccc1Cl)C(=O)OC(C(=O)Nc1cc(C(F)(F)F)ccc1Cl)c1ccccc1 (stereo unspecified) | inactive | 11000 | 
13 | COc1ccc(NC(=O)COC(=O)C(CC(C)C)N2C(=O)C3CC=CCC3C2=O)cc1Cl (stereo unspecified) |  |  | 800

— ChEMBL document CHEMBL1177731, “Complementarity between a docking and a high-throughput screen in discovering new cruzain inhibitors” (J Med Chem, 2010)
